Legend:
[1] = molecular target: T1, Serotonin 2 (5-HT2) receptor (Rattus norvegicus, UniProt P30994+P08909+P14842); assay: (§1) In vitro antagonistic activity against the contraction induced by 5-HT through 5-hydroxytryptamine 2 receptor in rat thoracic aortic strips; format: functional
Procedure, shortened: (§2)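 Rat thoracic aortic strips, isometric tension; equilibrated 120 min, primed with 60 mM KCl. Cumulative 5-HT (0.1-100 μM) curve, wash, 1 h later second cumulative 5-HT curve with test drug present. pA2 from the concentration-response curves where blockade is competitive (otherwise noncompetitive); single determination.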

[2] = molecular target: T2, Serotonin 2 (5-HT2) receptor (Rattus norvegicus) (UniProt P30994+P08909+P14842); assay: In vivo inhibitory activity of 10 mg/kg compound in rats against elevation of BP caused by 5-HT (300 ug/kg, iv) through 5-hydroxytryptamine 2 receptor 1 hr after oral administration; format: functional, organism-based; set-up: dose 10 mg/kg
Procedure, shortened: (§3)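 Male SD rats anesthetized with urethane (1 g/kg ip) plus alpha-chloralose (80 mg/kg ip). Carotid arterial catheter to a pressure transducer, venous catheter for injection. After oral drug or vehicle, 5-HT 300 μg/kg iv. The pressor phase following the brief hypotensive phase was measured and expressed as % inhibition, mean ± SEM.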

[3] = molecular target: T3, Adrenergic receptor alpha-1 (Rattus norvegicus) (UniProt P15823+P23944+P43140); assay: In vivo inhibitory activity in rats against elevation of blood pressure caused by phenylephrine (30 ug/kg, iv) through Alpha-1 adrenergic receptor, after 1 hr oral administration at dose of 10 mg/kg; format: functional, organism-based; set-up: dose 10 mg/kg
Procedure, shortened: (§4)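 Male SD rats under urethane (1 g/kg ip) and alpha-chloralose (80 mg/kg ip). Blood pressure recorded via carotid catheter and transducer, iv dosing via venous catheter. After oral drug or vehicle, phenylephrine 30 μg/kg iv. The pressor rise was expressed as % inhibition, mean ± SEM.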

[4] = molecular target: T4, Adrenergic receptor alpha-1 (Rattus norvegicus, UniProt P15823+P23944+P43140); assay: In vitro antagonistic activity tested against the contraction induced by phenylephrine through Alpha-1 adrenergic receptor in rat thoracic aortic strips; format: functional
T4 sequence (P15823 whole entry): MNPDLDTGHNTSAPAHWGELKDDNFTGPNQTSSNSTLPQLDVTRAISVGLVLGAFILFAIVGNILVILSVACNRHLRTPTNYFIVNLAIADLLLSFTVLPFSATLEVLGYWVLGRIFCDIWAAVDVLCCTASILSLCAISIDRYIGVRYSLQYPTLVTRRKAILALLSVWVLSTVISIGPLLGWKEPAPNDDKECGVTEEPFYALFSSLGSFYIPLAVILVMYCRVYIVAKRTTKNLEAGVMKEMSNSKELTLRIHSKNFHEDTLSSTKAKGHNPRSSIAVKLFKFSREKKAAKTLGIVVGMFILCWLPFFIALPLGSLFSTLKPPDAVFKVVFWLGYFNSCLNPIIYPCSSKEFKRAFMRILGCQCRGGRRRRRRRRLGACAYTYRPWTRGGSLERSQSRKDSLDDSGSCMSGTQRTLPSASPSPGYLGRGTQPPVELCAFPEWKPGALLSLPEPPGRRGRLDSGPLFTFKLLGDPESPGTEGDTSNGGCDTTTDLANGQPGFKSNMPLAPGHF
T4 sequence (P23944 whole entry): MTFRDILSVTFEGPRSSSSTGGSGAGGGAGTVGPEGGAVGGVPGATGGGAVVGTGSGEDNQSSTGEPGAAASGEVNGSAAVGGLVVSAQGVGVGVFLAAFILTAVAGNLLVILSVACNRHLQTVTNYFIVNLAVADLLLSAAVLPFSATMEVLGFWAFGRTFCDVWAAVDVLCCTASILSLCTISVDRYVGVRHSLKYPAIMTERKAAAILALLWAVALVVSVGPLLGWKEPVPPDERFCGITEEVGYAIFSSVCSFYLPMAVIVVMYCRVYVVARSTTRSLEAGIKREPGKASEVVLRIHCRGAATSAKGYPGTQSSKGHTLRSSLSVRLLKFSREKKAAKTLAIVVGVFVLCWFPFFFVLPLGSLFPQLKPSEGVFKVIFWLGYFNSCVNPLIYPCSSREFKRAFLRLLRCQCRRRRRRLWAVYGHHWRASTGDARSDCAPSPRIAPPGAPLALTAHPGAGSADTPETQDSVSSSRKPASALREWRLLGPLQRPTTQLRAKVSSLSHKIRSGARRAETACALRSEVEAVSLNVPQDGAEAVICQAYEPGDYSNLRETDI
T4 sequence (P43140 whole entry): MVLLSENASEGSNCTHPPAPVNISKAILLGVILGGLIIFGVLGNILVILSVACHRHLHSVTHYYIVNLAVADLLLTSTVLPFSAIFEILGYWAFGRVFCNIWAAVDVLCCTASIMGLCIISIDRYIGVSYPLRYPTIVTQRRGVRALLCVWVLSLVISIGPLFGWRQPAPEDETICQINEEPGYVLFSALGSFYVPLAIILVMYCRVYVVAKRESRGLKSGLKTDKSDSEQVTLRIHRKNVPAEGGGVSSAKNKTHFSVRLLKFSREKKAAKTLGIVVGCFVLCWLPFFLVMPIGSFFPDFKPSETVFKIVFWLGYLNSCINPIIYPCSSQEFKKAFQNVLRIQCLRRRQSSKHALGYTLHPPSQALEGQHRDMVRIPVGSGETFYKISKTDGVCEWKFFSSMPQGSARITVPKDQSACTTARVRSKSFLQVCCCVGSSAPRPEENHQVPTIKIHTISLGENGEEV
Procedure, shortened: as §2, with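 “phenylephrine (0.01-10” for “5-HT (0.1-100”, “cumulative” for “cumulative 5-HT”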

[5] = molecular target: T2, Serotonin 2 (5-HT2) receptor (Rattus norvegicus); assay: In vivo inhibitory activity of 10 mg/kg compound in rats against elevation of BP caused by 5-HT (300 ug/kg, iv) through 5-hydroxytryptamine 2 receptor 3h after oral administration; format: functional, organism-based; set-up: dose 10 mg/kg; procedure, shortened: as §3
Mus musculus [6] = assay: The inhibition of compound was measured for 5 min in head twitches of mice induced by 5-HTP(100 mg/kg, ip) at the dose of 3 mg/kg; format: functional
Procedure, shortened: (§5)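 Mice received drug orally 1 h before 5-HTP (100 mg/kg ip). Head twitches were counted for 5 or 8 min, starting 30 min after 5-HTP. Results are % inhibition versus controls (n = 6), with n = 4 per treated dose.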

Mus musculus [7] = assay: The inhibition of compound was measured for 8 min in head twitches of mice induced by 5-HTP(100 mg/kg, ip) at the dose of 0.3 mg/kg; format: functional; procedure, shortened: as §5
Mus musculus [8] = assay: The inhibition of compound was measured for 5 min in head twitches of mice induced by 5-HTP(100 mg/kg, ip) at the dose of 10 mg/kg; format: functional; procedure, shortened: as §5
[9] = molecular target: T2, Serotonin 2 (5-HT2) receptor (Rattus norvegicus); assay: as §1; format: functional; details: concentration not given here; procedure, shortened: as §2
Mus musculus [10] = assay: The inhibition of compound was measured for 8 min in head twitches of mice induced by 5-HTP(100 mg/kg, ip) at the dose of 0.1 mg/kg; format: functional; procedure, shortened: as §5
[11] = molecular target: T2, Serotonin 2 (5-HT2) receptor (Rattus norvegicus); assay: In vivo inhibitory activity of 3 mg/kg compound in rats against elevation of BP caused by 5-HT (300 ug/kg, iv) through 5-hydroxytryptamine 2 receptor 3h after oral administration; format: functional, organism-based; set-up: dose 3 mg/kg; procedure, shortened: as §3
[12] = molecular target: T3, Adrenergic receptor alpha-1 (Rattus norvegicus); assay: In vivo inhibitory activity in rats against elevation of blood pressure caused by phenylephrine (30 ug/kg, iv) through alpha-1 receptor after 1 hr of oral administration at the dose of 10 mg/kg; format: functional, organism-based; set-up: dose 10 mg/kg; procedure, shortened: as §4
[13] = molecular target: T2, Serotonin 2 (5-HT2) receptor (Rattus norvegicus); assay: In vivo inhibitory activity of 3 mg/kg compound in rats against elevation of BP caused by 5-HT (300 ug/kg, iv) through 5-hydroxytryptamine 2 receptor 1 hr after oral administration; format: functional, organism-based; set-up: dose 3 mg/kg; procedure, shortened: as §3
[14] = molecular target: T1, Serotonin 2 (5-HT2) receptor; assay: In vitro antagonistic activity tested against the contraction induced by 5-HT through 5-hydroxytryptamine 2 receptor in rat thoracic aortic strips; format: functional
Mus musculus [15] = assay: The inhibition of compound was measured for 8 min in head twitches of mice induced by 5-HTP(100 mg/kg, ip) at the dose of 1 mg/kg; format: functional; procedure, shortened: as §5
[16] = molecular target: T1, Serotonin 2 (5-HT2) receptor; assay: In vitro antagonistic activity against the contraction induced by 5-HT through 5-HT2 receptor in rat thoracic aortic strips; format: functional; procedure, shortened: as §2
[17] = molecular target: T3, Adrenergic receptor alpha-1 (Rattus norvegicus); assay: In vitro antagonistic activity against the contraction induced by phenylephrine through Alpha-1 adrenergic receptor in rat thoracic aortic strips; format: functional; details: concentration not given here
Procedure, shortened: as §2, with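 “phenylephrine (0.01-10” for “5-HT (0.1-100”, “cumulative” for “cumulative 5-HT”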

[18] = molecular target: T3, Adrenergic receptor alpha-1 (Rattus norvegicus); assay: In vivo inhibitory activity in rats against elevation of blood pressure caused by phenylephrine (30 ug/kg, iv) through alpha-1 receptor after 3h of oral administration at the dose of 10 mg/kg; format: functional, organism-based; set-up: dose 10 mg/kg; procedure, shortened: as §4
[19] = molecular target: T4, Adrenergic receptor alpha-1; assay: In vitro antagonistic activity against the contraction induced by phenylephrine through alpha-1 receptor in rat thoracic aortic strips; format: functional
Procedure, shortened: as §2, with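 “phenylephrine (0.01-10” for “5-HT (0.1-100”, “cumulative” for “cumulative 5-HT”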

[20] = test system: Serotonin 2 (5-HT2) receptor (Rattus norvegicus); assay: In vivo inhibitory activity in rats against elevation of blood pressure caused by 5-HT (300 ug/kg, iv) through 5-HT2 receptor after 3h of oral administration at the dose of 3 mg/kg
Mus musculus [21] = assay: The inhibition of compound was measured for 5 min in head twitches of mice induced by 5-HTP(100 mg/kg, ip) at the dose of 30 mg/kg; format: functional; procedure, shortened: as §5
[22] = molecular target: T3, Adrenergic receptor alpha-1 (Rattus norvegicus); assay: In vivo inhibitory activity in rats against elevation of blood pressure caused by phenylephrine (30 ug/kg, iv) through Alpha-1 adrenergic receptor after 1 hr of oral administration at the dose of 10 mg/kg; format: functional, organism-based; set-up: dose 10 mg/kg; procedure, shortened: as §4
Mus musculus [23] = assay: The inhibition of compound was measured for 5 min in head twitches of mice induced by 5-HTP(100 mg/kg, ip) at the dose of 1 mg/kg; format: functional; procedure, shortened: as §5

T2 sequence (P08909 whole entry, looked up): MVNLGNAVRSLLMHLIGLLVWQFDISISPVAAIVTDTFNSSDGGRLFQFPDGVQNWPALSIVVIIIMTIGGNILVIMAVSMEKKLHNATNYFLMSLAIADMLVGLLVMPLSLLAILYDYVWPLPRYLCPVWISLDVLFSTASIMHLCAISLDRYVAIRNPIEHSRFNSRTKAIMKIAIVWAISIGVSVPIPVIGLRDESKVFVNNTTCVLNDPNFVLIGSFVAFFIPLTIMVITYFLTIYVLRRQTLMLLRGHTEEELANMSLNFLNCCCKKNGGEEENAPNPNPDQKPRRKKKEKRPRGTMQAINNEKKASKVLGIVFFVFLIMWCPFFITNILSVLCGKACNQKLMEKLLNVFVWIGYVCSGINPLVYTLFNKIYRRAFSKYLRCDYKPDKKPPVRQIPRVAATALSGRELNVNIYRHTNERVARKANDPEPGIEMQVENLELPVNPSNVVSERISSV
T2 sequence (P14842 whole entry, looked up): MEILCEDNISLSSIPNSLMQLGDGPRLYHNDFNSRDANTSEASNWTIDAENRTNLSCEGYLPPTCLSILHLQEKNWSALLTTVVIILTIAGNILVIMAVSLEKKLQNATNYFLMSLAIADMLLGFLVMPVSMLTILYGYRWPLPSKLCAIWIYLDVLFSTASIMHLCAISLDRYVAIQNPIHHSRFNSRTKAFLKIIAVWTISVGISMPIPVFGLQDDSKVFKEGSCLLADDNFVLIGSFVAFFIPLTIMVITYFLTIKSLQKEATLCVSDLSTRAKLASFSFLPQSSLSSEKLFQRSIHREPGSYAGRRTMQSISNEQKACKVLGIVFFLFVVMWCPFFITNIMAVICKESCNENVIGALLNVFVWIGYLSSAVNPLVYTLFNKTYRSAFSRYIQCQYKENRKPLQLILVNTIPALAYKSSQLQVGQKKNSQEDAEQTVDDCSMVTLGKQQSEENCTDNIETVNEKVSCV
T2 sequence (P30994 whole entry, looked up): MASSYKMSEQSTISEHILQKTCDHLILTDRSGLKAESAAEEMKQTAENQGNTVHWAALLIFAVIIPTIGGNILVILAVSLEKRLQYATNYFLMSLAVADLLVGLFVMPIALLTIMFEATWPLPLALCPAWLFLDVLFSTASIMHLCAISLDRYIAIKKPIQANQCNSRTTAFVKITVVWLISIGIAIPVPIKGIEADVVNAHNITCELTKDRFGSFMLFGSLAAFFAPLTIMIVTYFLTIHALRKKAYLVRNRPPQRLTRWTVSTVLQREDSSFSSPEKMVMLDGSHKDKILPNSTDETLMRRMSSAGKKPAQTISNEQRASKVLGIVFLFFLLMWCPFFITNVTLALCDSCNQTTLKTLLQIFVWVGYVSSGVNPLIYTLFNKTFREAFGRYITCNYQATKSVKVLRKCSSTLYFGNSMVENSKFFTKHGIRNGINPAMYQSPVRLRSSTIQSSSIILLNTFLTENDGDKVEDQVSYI

SMILES | inhibition [2] | pA2 [4] | inhibition [5] | inhibition [9] | inhibition [11] | inhibition [13] | pA2 [14] | inhibition [3] | inhibition in vivo at 3 mg/kg (Mus musculus [6]) | inhibition in vivo at 0.3 mg/kg (Mus musculus [7]) | inhibition in vivo at 10 mg/kg (Mus musculus [8]) | inhibition in vivo at 0.1 mg/kg (Mus musculus [10]) | inhibition [12] | inhibition in vivo at 1 mg/kg (Mus musculus [15]) | further results
O=C(c1ccc(Cl)cc1)C1CCN(CCn2nc3n(c2=O)CCCC3)CC1 | 83% | 7.2 |  |  |  |  |  | 16% |  |  |  |  |  |  | pA2 [1]: 7.2
O=C(c1ccc(F)cc1)C1CCN(CCn2c(=O)nc3n(c2=O)CCCC3)CC1 |  | 6.9 | 90% | 93% | 83% | 93% | 8.1 | 33% | 67% | 59% | 80% | 49% | 33% | 81% | 
O=c1n(CCN2CCC(=C(c3ccc(F)cc3)c3ccc(F)cc3)CC2)nc2n1CCCC2 |  |  | 87% | 96% | 78% | 76% | 8.6 |  | 13% |  | 55% |  |  |  | inhibition [17]: 14%; inhibition [18]: 4%; pA2 [19]: 7; inhibition [20]: 11%; inhibition in vivo at 30 mg/kg (Mus musculus [21]): 85%; inhibition [22]: 14%

The next lines start with results.

inhibition [2] | pA2 [4] | inhibition [5] | inhibition [9] | inhibition [11] | inhibition [13] | pA2 [14] | SMILES | inhibition [3] | inhibition in vivo at 3 mg/kg (Mus musculus [6]) | inhibition in vivo at 0.3 mg/kg (Mus musculus [7]) | inhibition in vivo at 10 mg/kg (Mus musculus [8]) | inhibition in vivo at 0.1 mg/kg (Mus musculus [10]) | inhibition [12] | inhibition in vivo at 1 mg/kg (Mus musculus [15]) | further results
58% | 6.6 |  |  |  |  |  | O=c1n(CCN2CCC(=C(c3ccc(F)cc3)c3ccc(F)cc3)CC2)nc2ccccn12 | 6% |  |  |  |  |  |  | pA2 [16]: 7
 | 7.8 | 100% |  | 84% | 96% |  | O=C(c1ccc(F)cc1)C1CCN(CCn2c(=O)[nH]c3ccccc3c2=O)CC1 [KETANSERIN] | 91% | 92% | 88% | 100% | 49% | 91% | 93% | 
 | 7.5 |  |  |  |  |  | Cc1nc2sccn2c(=O)c1CCN1CCC(=C(c2ccc(F)cc2)c2ccc(F)cc2)CC1 [RITANSERIN] | 7% | 95% |  | 100% |  |  |  | inhibition in vivo at 1 mg/kg (Mus musculus [23]): 80%

Reference: ChEMBL document CHEMBL1126018, “Syntheses and 5-HT2 antagonist activity of bicyclic 1,2,4-triazol-3(2H)-one and 1,3,5-triazine-2,4(3H)-dione derivatives” (J Med Chem, 1992)
